The source of these data is ChEMBL document CHEMBL1781970, “Synthesis and antiproliferative evaluation of 23-hydroxybetulinic acid derivatives” (Eur J Med Chem, 2011).

Common to all, as to format: functional, cell-based
One experiment concerns HeLa. The experiment in a line: Antiproliferative activity against human HeLa cells after 72 hrs by MTT assay. The procedure, abridged: (§1)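 Cells grown in RPMI 1640 with 10% FBS and 1% penicillin-streptomycin at 37 °C, 5% CO2, then seeded overnight in 96-well plates. Test compounds were dissolved in DMSO (doxorubicin control in PBS) and given at various concentrations for 72 h at 37 °C. MTT (5 mg/mL in PBS) was added for 4 h and OD read at 570 nm. IC50 was taken from dose-response curves; mean ± SD, ≥3 independent experiments.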
A general note: Tetrazolium assays rely on reduction of a dye to a coloured formazan, in cell work by metabolically active cells.

Another experiment deals with B16. The experiment in a line: Antiproliferative activity against mouse B16 cells after 72 hrs by MTT assay. The note with it: B16, 72 h. The procedure, abridged:
as §1

For another experiment, the system named is A-375. Briefly: Antiproliferative activity against human A375 cells after 72 hrs by MTT assay. As to conditions: A-375, 72 h. In short, it runs like this:
as §1

For a further experiment, the system named is MCF7. The experiment in a line: Antiproliferative activity against human MCF7 cells after 72 hrs by MTT assay. As to conditions: MCF7, 72 h. The procedure, abridged: as §1
In a further experiment the test system is HepG2. The experiment in a line: Antiproliferative activity against human HepG2 cells after 72 hrs by MTT assay. As to conditions: HepG2, 72 h. The procedure, abridged:
as §1

Each structure is given as a SMILES string. pIC50: −log10 of the molar value.

As to `C=C(CO)[C@@H]1CC[C@]2(C(=O)OCCC(C)C)CC[C@]3(C)[C@H](CC[C@@H]4[C@@]5(C)CC[C@H](OC(C)=O)[C@@](C)(COC(C)=O)[C@@H]5CC[C@]43C)[C@@H]12`, the pIC50 in the experiment with HeLa was 4.68; with B16 it was 4.45; in the experiment with A-375 it was 5.11; in the experiment on MCF7 it was 4.82; in the experiment on HepG2, 4.97.
The like results for `C=C(C)[C@@H]1CC[C@]2(C(=O)N3CCC[C@H]3C(=O)OC)CC[C@]3(C)[C@H](CC[C@@H]4[C@@]5(C)CC[C@H](OC(C)=O)[C@@](C)(COC(C)=O)[C@@H]5CC[C@]43C)[C@@H]12` were, in that order, 5.01, 4.03, 5.23, 4.57 and 5.01.
Take `C=CCN(CC=C)C(=O)[C@]12CC[C@@H](C(=C)C)[C@@H]1[C@H]1CC[C@@H]3[C@@]4(C)CC[C@H](OC(C)=O)[C@@](C)(COC(C)=O)[C@@H]4CC[C@@]3(C)[C@]1(C)CC2`: the pIC50 in the experiment with HeLa was 5.01; with B16, less than 4.00; in the experiment on A-375, 4.72; in the experiment with MCF7 it was 4.33; in the experiment with HepG2 it was 5.08.
The like results for `C=C(CO)[C@@H]1CC[C@]2(C(=O)OCCC(C)C)CC[C@]3(C)[C@H](CC[C@@H]4[C@@]5(C)CC[C@H](O)[C@@](C)(CO)[C@@H]5CC[C@]43C)[C@@H]12` were, in that order, 4.68, 4.29, 4.75, 4.90 and 4.46.
The like results for `C=C(C)[C@@H]1CC[C@]2(C(=O)N[C@@H](CCSC)C(=O)N[C@@H](CCSC)C(=O)O)CC[C@]3(C)[C@H](CC[C@@H]4[C@@]5(C)CC[C@H](O)[C@@](C)(CO)[C@@H]5CC[C@]43C)[C@@H]12` were, in that order, less than 4.00, 4.19, 4.05, 4.07 and less than 4.00.
`C=C(CO)[C@@H]1CC[C@]2(C(=O)N3CCC[C@H]3C(=O)OC)CC[C@]3(C)[C@H](CC[C@@H]4[C@@]5(C)CC[C@H](OC(C)=O)[C@@](C)(COC(C)=O)[C@@H]5CC[C@]43C)[C@@H]12`: the pIC50 was 4.88 with HeLa; 4.16 in the experiment on B16; 4.93 with A-375; 4.50 with MCF7; 5.00 in the experiment on HepG2.
The like results for `C=C(CO)[C@@H]1CC[C@]2(C(=O)OC(C)(C)C)CC[C@]3(C)[C@H](CC[C@@H]4[C@@]5(C)CC[C@H](OC(C)=O)[C@@](C)(COC(C)=O)[C@@H]5CC[C@]43C)[C@@H]12` were, in that order, 4.63, 4.31, 4.46, 4.85 and 4.80.
The like results for `C=C(C)[C@@H]1CC[C@]2(C(=O)NCCCCn3nnc(-c4ccccn4)n3)CC[C@]3(C)[C@H](CC[C@@H]4[C@@]5(C)CC[C@H](O)[C@@](C)(CO)[C@@H]5CC[C@]43C)[C@@H]12` were, in that order, 4.33, 4.17, 4.51, 4.75 and 4.32.
With `C=C(C)[C@@H]1CC[C@]2(C(=O)NCCNC(=O)CCC(=O)O)CC[C@]3(C)[C@H](CC[C@@H]4[C@@]5(C)CC[C@H](OC(C)=O)[C@@](C)(COC(C)=O)[C@@H]5CC[C@]43C)[C@@H]12`, the pIC50 in the experiment on HeLa is 4.14; in the experiment on B16, 4.08; in the experiment on A-375 it was 4.23; in the experiment on MCF7, 4.29; with HepG2 it was 4.12.
The like results for `C=C(C)[C@@H]1CC[C@]2(C(=O)N3CCC[C@H]3C(=O)N[C@@H](CCSC)C(=O)OC)CC[C@]3(C)[C@H](CC[C@@H]4[C@@]5(C)CC[C@H](O)[C@@](C)(CO)[C@@H]5CC[C@]43C)[C@@H]12` were, in that order, 4.38, 4.68, 4.52, 4.70 and 4.39.
In the same order, the values of `C=C(C)[C@@H]1CC[C@]2(C(=O)NCC(=O)N[C@@H](C)C(=O)O)CC[C@]3(C)[C@H](CC[C@@H]4[C@@]5(C)CC[C@H](O)[C@@](C)(CO)[C@@H]5CC[C@]43C)[C@@H]12` are 4.66, 4.65, 4.74, 4.76 and 4.49.
The like results for `C=C(C)[C@@H]1CC[C@]2(C(=O)N3CCC[C@H]3C(=O)O)CC[C@]3(C)[C@H](CC[C@@H]4[C@@]5(C)CC[C@H](O)[C@@](C)(CO)[C@@H]5CC[C@]43C)[C@@H]12` were, in that order, 4.02, 4.06, less than 4.00, less than 4.00 and 4.14.
In the case of `C=C(C)[C@@H]1CC[C@]2(C(=O)N[C@@H](CCSC)C(=O)N[C@@H](CCSC)C(=O)OC)CC[C@]3(C)[C@H](CC[C@@H]4[C@@]5(C)CC[C@H](O)[C@@](C)(CO)[C@@H]5CC[C@]43C)[C@@H]12`, the pIC50 in the experiment on HeLa was 4.35; in the experiment on B16, 4.69; with A-375, 4.57; in the experiment on MCF7 it was 4.18; with HepG2, 4.64.
The like results for `C=C(CO)[C@@H]1CC[C@]2(C(=O)N3CCOCC3)CC[C@]3(C)[C@H](CC[C@@H]4[C@@]5(C)CC[C@H](OC(C)=O)[C@@](C)(COC(C)=O)[C@@H]5CC[C@]43C)[C@@H]12` were, in that order, 4.74, 4.41, 4.50, 4.76 and 4.68.
In the same order, the values of `C=C(C)[C@@H]1CC[C@]2(C(=O)O)CC[C@]3(C)[C@H](CC[C@@H]4[C@@]5(C)CC[C@H](O)[C@@](C)(COC(=O)N6CCC(N7CCCCC7)CC6)[C@@H]5CC[C@]43C)[C@@H]12` are 4.90, 5.14, 5.03, 5.00 and 4.73.
`C=CCN(CC=C)C(=O)[C@]12CC[C@@H](C(=C)C)[C@@H]1[C@H]1CC[C@@H]3[C@@]4(C)CC[C@H](O)[C@@](C)(CO)[C@@H]4CC[C@@]3(C)[C@]1(C)CC2`: the pIC50 with HeLa was 4.23; with B16, 4.22; with A-375 it was 4.76; with MCF7 it was 4.75; in the experiment with HepG2, 4.22.
As to `C=C(C)[C@@H]1CC[C@]2(C(=O)OC/C=C/CO)CC[C@]3(C)[C@H](CC[C@@H]4[C@@]5(C)CC[C@H](O)[C@@](C)(CO)[C@@H]5CC[C@]43C)[C@@H]12`, the pIC50 is 4.35 in the experiment with HeLa; 4.72 with B16; 4.25 in the experiment with A-375; 4.44 with MCF7; 4.42 in the experiment with HepG2.
Consider `C=C(C)[C@@H]1CC[C@]2(C(=O)N3CCOCC3)CC[C@]3(C)[C@H](CC[C@@H]4[C@@]5(C)CC[C@H](O)[C@@](C)(CO)[C@@H]5CC[C@]43C)[C@@H]12`, for which the pIC50 with HeLa was 4.46; in the experiment on B16, 4.37; in the experiment on A-375, 4.60; in the experiment on MCF7 it was 4.70; in the experiment on HepG2, 4.38.
As to `C=C(C)[C@@H]1CC[C@]2(C(=O)NCCN)CC[C@]3(C)[C@H](CC[C@@H]4[C@@]5(C)CC[C@H](O)[C@@](C)(CO)[C@@H]5CC[C@]43C)[C@@H]12`, the pIC50 with HeLa is 5.05; in the experiment on B16 it was 5.08; with A-375, 5.32; in the experiment with MCF7 it was 5.53; in the experiment on HepG2, 5.02.
The like results for `C=C(C)[C@@H]1CC[C@]2(C(=O)NCC(=O)N3CCC[C@H]3C(=O)O)CC[C@]3(C)[C@H](CC[C@@H]4[C@@]5(C)CC[C@H](O)[C@@](C)(CO)[C@@H]5CC[C@]43C)[C@@H]12` were, in that order, less than 4.00, less than 4.00, less than 4.00, less than 4.00 and less than 4.00.
The like results for `C=C(C)[C@@H]1CC[C@]2(C(=O)OCCN3CCOCC3)CC[C@]3(C)[C@H](CC[C@@H]4[C@@]5(C)CC[C@H](O)[C@@](C)(CO)[C@@H]5CC[C@]43C)[C@@H]12` were, in that order, less than 4.00, 4.34, 4.47, 4.46 and 4.23.
In the same order, the values of `C=C(C)[C@@H]1CC[C@]2(C(=O)N3CCC[C@H]3C(=O)N[C@@H](CCSC)C(=O)O)CC[C@]3(C)[C@H](CC[C@@H]4[C@@]5(C)CC[C@H](O)[C@@](C)(CO)[C@@H]5CC[C@]43C)[C@@H]12` are 4.09, 4.12, 4.18, 4.38 and 4.04.
Take `C=C(CO)[C@@H]1CC[C@]2(C(=O)OCC3CCCO3)CC[C@]3(C)[C@H](CC[C@@H]4[C@@]5(C)CC[C@H](OC(C)=O)[C@@](C)(COC(C)=O)[C@@H]5CC[C@]43C)[C@@H]12` (stereo not given in full): the pIC50 in the experiment with HeLa was 4.75; in the experiment with B16, 4.38; with A-375, 4.90; with MCF7 it was 4.47; in the experiment on HepG2 it was 4.73.
The like results for `C=C(C)[C@@H]1CC[C@]2(C(=O)O)CC[C@]3(C)[C@H](CC[C@@H]4[C@@]5(C)CC[C@H](O)[C@@](C)(CO)[C@@H]5CC[C@]43C)[C@@H]12` were, in that order, 4.34, 4.73, 4.38, 4.33 and 4.38.

Usually pIC50 stands for the negative decadic logarithm of the IC50, by convention in mol/L.
